Legend:
Leishmania donovani [1] = assay: Antileishmanial activity against Leishmania donovani MHOM/IN/00/DEVI promastigotes assessed as inhibition of parasitic metabolic activity measured after 72 hrs by MTT assay; type: functional, organism-based
Summary of the method: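 Log-phase promastigotes at 10⁶/mL were grown in Schneider's medium with 20% FCS at 27 °C. Compound was added from DMSO stock (final <0.5% v/v), in duplicate, for 72 h. Metabolic activity was read by MTT (4 h, 27 °C) and absorbance at 570 nm. EC50 came from non-linear dose-response regression, as the mean of ≥3 independent experiments.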

Leishmania infantum = assay: Antileishmanial activity against Leishmania infantum MHOM/MA/67/ITMAP-263 axenic amastigotes assessed as inhibition of parasitic metabolic activity incubated for 48 hrs by steady Glow reagent based luminescence assay; type: functional, organism-based; conditions: MHOM/MA/67/ITMAP-263, 48 h
Summary of the method: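 Luciferase-expressing promastigotes were acidified (pH 5.4, 24 h, 24 °C) and then held 24 h at 37 °C to give axenic amastigotes. These were used at 2×10⁶/mL with compound (DMSO <0.5%), in duplicate, for 48 h at 37 °C. Luciferase luminescence was read. EC50 came from non-linear regression, as the mean of three independent experiments.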

[2] = tested on: Trypanosoma brucei brucei; assay: Antitrypanosomal activity against bloodstream form Trypanosoma brucei brucei AnTat 1.9 trypomastigotes assessed as reduction in parasite viability incubated for 69 hrs by Alamar Blue dye based assay; type: functional, organism-based; conditions: AnTat 1.9, 69 h
Summary of the method: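 BSF parasites were cultured in MEM/Baltz medium with 20% heat-inactivated horse serum, mercaptoethanol, L-cysteine and bathocuproine, at 37 °C and 5% CO₂. Cells were seeded at 2000 parasites/100 µL with compound from DMSO, in duplicate, for 69 h. Alamar Blue was added for 5 h and fluorescence read (ex 530/em 590 nm). EC50 came from non-linear regression over three independent experiments.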

[3] = Selectivity index, ratio of CC50 for human HepG2 cells to EC50 for antileishmanial activity against Leishmania infantum MHOM/MA/67/ITMAP-263 axenic amastigotes; type: toxicity; conditions: read-out: Ratio CC50/EC50
[4] = Electrochemical behavior of the compound assessed as redox potential corrected toward normal hydrogen electrode by cyclic voltammetry
[5] = Cytotoxicity against human HepG2 cells assessed as reduction in cell viability after 72 hrs by MTT assay; type: cell-based
Summary of the method: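 MTT was applied at 0.5 mg/mL for 2 h, formazan was dissolved in DMSO, and absorbance read at 570 nm with a 630 nm reference. Doxorubicin was the positive control. CC50 was taken from the dose-response curve, as the mean of three experiments.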

[6] = Selectivity index, ratio of CC50 for human HepG2 cells to EC50 for Trypanosoma brucei brucei trypomastigotes AnTat 1.9; type: toxicity; conditions: read-out: Ratio CC50/EC50
[7] = Selectivity index, ratio of CC50 for human HepG2 cells to EC50 for antileishmanial activity against Leishmania donovani MHOM/IN/00/DEVI promastigotes; type: toxicity; conditions: read-out: Ratio CC50/EC50
[8] = Microsomal stability in CD-1 mouse liver microsomes assessed as half life in presence of NADP measured up to 40 mins by LC-MS analysis; type: ADME, Microsome
Summary of the method: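 Compound was incubated in duplicate with female CD-1 mouse microsomes at 37 °C in 50 mM phosphate, pH 7.4. An NADP-regenerating system was present (MgCl₂ 5 mM, NADP 1 mM, G6PDH 0.4 U/mL, G6P 5 mM).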

Albumin = Albumin (Homo sapiens, UniProt P02768); assay: Binding affinity to human albumin incubated for 4 hrs by LC-MS analysis; type: ADME; conditions: read-out: PB (converted)
[9] = Aqueous solubility of compound; type: physicochemical; conditions: buffer
[10] = Permeability of the compound in pH 7.4 Prisma HT buffer at 100 uM incubated for 4 hrs by PAMPA-BBB assay method
Leishmania donovani [11] = assay: Antileishmanial activity against Leishmania donovani amastigotes infected in human THP1 cells assessed as reduction in parasite infection treated with compound at 24 hrs post infection and measured after 120 hrs by Giemsa staining-based assay; type: functional, organism-based; conditions: THP-1
Summary of the method: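 THP-1 cells were differentiated with PMA (50 ng/mL, 48 h). They were infected 10:1 with promastigotes acidified at pH 5.4, for 24 h. Compound was added (DMSO <0.5%), in duplicate, and cells were incubated 120 h at 37 °C, 5% CO₂. Cells were methanol-fixed and Giemsa-stained, and ≥200 cells were counted for % infected macrophages. IC50 came from regression, as the mean of ≥3 experiments.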

Chain of Albumin (P02768 whole entry): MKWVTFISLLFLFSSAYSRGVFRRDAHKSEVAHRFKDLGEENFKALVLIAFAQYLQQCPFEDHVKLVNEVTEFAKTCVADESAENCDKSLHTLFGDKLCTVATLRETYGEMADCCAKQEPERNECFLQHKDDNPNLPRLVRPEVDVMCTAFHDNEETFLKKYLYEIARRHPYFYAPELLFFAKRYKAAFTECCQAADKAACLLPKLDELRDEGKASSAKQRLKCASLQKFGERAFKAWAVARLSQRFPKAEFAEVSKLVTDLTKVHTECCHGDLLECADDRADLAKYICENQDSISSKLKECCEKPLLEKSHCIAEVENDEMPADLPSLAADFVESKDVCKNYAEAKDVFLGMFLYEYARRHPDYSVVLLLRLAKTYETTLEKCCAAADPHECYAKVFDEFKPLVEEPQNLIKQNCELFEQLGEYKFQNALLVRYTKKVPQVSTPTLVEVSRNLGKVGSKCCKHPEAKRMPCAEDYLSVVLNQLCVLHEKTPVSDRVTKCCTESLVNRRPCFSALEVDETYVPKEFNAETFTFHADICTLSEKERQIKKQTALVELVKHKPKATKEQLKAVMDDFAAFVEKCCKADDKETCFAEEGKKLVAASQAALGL

Row | EC50 (Leishmania infantum) [µM] | EC50 [2] [µM] | Activity [4] [V] | half-life [8] [min] | fraction unbound at 4 h (Albumin) | solubility [9] | EC50 (Leishmania donovani [11]) [µM] | SMILES | EC50 (Leishmania donovani [1]) [µM] | selectivity ratio [3] | CC50 at 72 h [5] [µM] | selectivity ratio [6] | selectivity ratio [7] | Papp at 4 h, 100 µM [10] [×10⁻⁶ cm/s]
1 | 17.8 | > 50 | -0.7 |  |  |  |  | O=[N+]([O-])c1c(CSc2ccccc2)nc2c(Br)cc(Cl)cn12 | > 12.5 | > 1.8 | > 31.2 |  |  | 
2 | 10.3 | 0.067 |  | 12 | 0.011 |  |  | CS(=O)(=O)Cc1nc2c(Sc3ccc(Cl)cc3)cc(Cl)cn2c1[N+](=O)[O-] | 1.2 | > 3 | > 31.2 | > 466 | > 26 | 
3 | 46.3 | > 50 |  |  |  |  |  | O=[N+]([O-])c1c(CO)nc2c(Br)cc(Cl)cn12 | > 12.5 | > 5.4 | > 125 |  |  | 
4 |  | 2.2 |  |  |  | Insoluble |  | CSCc1nc2c(Br)cc(Cl)cn2c1[N+](=O)[O-] |  |  | > 15.6 | > 7.1 |  | 
5 |  |  | -0.65 | 12 | 0.035 |  |  | O=[N+]([O-])c1c(CS(=O)(=O)c2ccccc2)nc2c(Br)cc(Cl)cn12 |  |  |  |  |  | 
6 | 15.9 | 0.4 |  |  |  |  |  | O=[N+]([O-])c1cnc2c(Br)cc(Cl)cn12 | 9.3 | 1 | 16.2 | 40.5 | 1.7 | 
7 | > 3.1 | 1.2 | -0.76 |  |  |  |  | Cc1cc(Br)c2nc(CS(=O)(=O)c3ccccc3)c([N+](=O)[O-])n2c1 | 5.6 |  | > 31.2 | > 26 | > 5.6 | 
8 | > 100 | 0.5 |  |  |  |  |  | O=[N+]([O-])c1c(CS(=O)(=O)C2CCCCC2)nc2c(Br)cc(Cl)cn12 | 0.9 |  | > 15.6 | > 31.2 | > 17.3 | 
9 | > 3.1 | 4 | -0.6 |  |  |  |  | O=[N+]([O-])c1c(CS(=O)(=O)c2ccccc2)nc2c(Br)cc(C(F)(F)F)cn12 | 6.2 |  | > 15.6 | > 3.9 | > 2.5 | 
10 |  | 0.02 |  |  |  |  |  | C[S+]([O-])Cc1nc2c(Br)cc(Cl)cn2c1[N+](=O)[O-] (stereo unspecified) |  |  | 51.4 | 2570 |  | 
11 | 1.6 | 1.5 |  |  |  |  | > 10 | O=[N+]([O-])c1c(CS(=O)(=O)C2CCCCC2)nc2c(Sc3ccc(Cl)cc3)cc(Cl)cn12 | 1.9 | > 19.5 | > 31.2 | > 20.8 | > 16.4 | 
12 | 77.8 | 0.025 |  | 27 | 0.13 | Soluble |  | O=[N+]([O-])c1c(CS(=O)(=O)c2cccnc2)nc2c(Br)cc(Cl)cn12 | 0.8 | > 0.8 | > 62.5 | > 2500 | > 78 | 
13 | > 100 | 7.2 |  |  |  |  |  | CS(=O)(=O)Cc1nc2c(Br)cc(Cl)cn2c1N | > 12.5 |  | > 125 |  |  | 
14 |  |  | -0.69 |  |  | Insoluble |  | O=[N+]([O-])c1c(CS(=O)(=O)c2ccccc2)nc2c(Nc3ccccc3)cc(Cl)cn12 |  |  | > 3.9 |  |  | 
15 | 32.1 | > 50 |  |  |  |  |  | Cc1nc2c(Br)cc(Cl)cn2c1[N+](=O)[O-] | > 12.5 | > 3.9 | > 125 |  |  | 

Second part, the compound before the results:

Row | SMILES | EC50 (Leishmania infantum) [µM] | EC50 [2] [µM] | Activity [4] [V] | half-life [8] [min] | fraction unbound at 4 h (Albumin) | solubility [9] | EC50 (Leishmania donovani [11]) [µM] | EC50 (Leishmania donovani [1]) [µM] | selectivity ratio [3] | CC50 at 72 h [5] [µM] | selectivity ratio [6] | selectivity ratio [7] | Papp at 4 h, 100 µM [10] [×10⁻⁶ cm/s]
16 | CSc1ccc(OCc2ncc([N+](=O)[O-])n2C)cc1 [FEXINIDAZOLE] |  |  | -0.83 |  |  |  |  |  |  |  |  |  | 
17 | O=[N+]([O-])c1c(CS(=O)(=O)c2ccccc2)nc2c(Sc3ccc(Cl)cc3)cc(C(F)(F)F)cn12 |  | 0.17 | -0.58 |  |  |  |  | 1.9 |  | > 7.8 | > 45.9 | > 4.1 | 
18 | Cc1nc2c(Sc3ccc(Cl)cc3)cc(Cl)cn2c1[N+](=O)[O-] |  |  | -0.79 |  |  |  |  | > 12.5 |  | > 7.8 |  |  | 
19 | Cn1c(=O)c2[nH]cnc2n(C)c1=O.O [THEOPHYLLINE] |  |  |  |  |  |  |  |  |  |  |  |  | 0.47
20 | O=[N+]([O-])c1c(CSc2ccccc2)nc2c(Sc3ccc(Cl)cc3)cc(Cl)cn12 |  | > 50 | -0.72 |  |  |  |  | 7.4 |  | > 15.6 |  | > 2.1 | 
21 | O=[N+]([O-])c1c(CO)nc2c(Sc3ccc(Cl)cc3)cc(Cl)cn12 | 7.9 | > 50 |  |  |  |  |  | 4 | > 2 | > 15.6 |  | > 3.9 | 
22 | O=[N+]([O-])c1c(CS(=O)(=O)c2ccccc2)nc2c([Se]c3ccc(Cl)cc3)cc(Cl)cn12 | 0.9 | 0.3 |  |  |  | Insoluble |  | 0.7 | > 8.7 | > 7.8 | > 26 | > 11.1 | 
23 | COc1ccc(Nc2cc(Cl)cn3c([N+](=O)[O-])c(CS(=O)(=O)c4ccccc4)nc23)cc1 |  |  |  |  |  | Insoluble |  |  |  | > 3.9 |  |  | 
24 | O=[N+]([O-])c1c(CS(=O)(=O)c2ccccc2)nc2c(Nc3ccc(Cl)cc3)cc(Cl)cn12 |  |  |  |  |  | Insoluble |  |  |  | > 3.9 |  |  | 
25 | O=[N+]([O-])c1cnc2c(Sc3ccc(Cl)cc3)cc(Cl)cn12 |  | 0.085 | -0.74 |  |  | Insoluble |  | 2.5 |  | > 7.8 | > 92.8 | > 3.1 | 
26 | Cc1cc(Sc2ccc(Cl)cc2)c2nc(CS(=O)(=O)c3ccccc3)c([N+](=O)[O-])n2c1 | 5 | 1.8 | -0.76 |  |  |  |  | 2.6 | 12.5 | > 62.5 | > 34.7 | > 24 | 
27 | CC1CS(=O)(=O)CCN1/N=C/c1ccc([N+](=O)[O-])o1 (stereo unspecified) [NIFURTIMOX] |  |  | -0.61 |  |  |  |  |  |  |  |  |  | 
28 | C[C@@H]1[C@H](O)[C@@H](C)/C=C/C=C/C=C/C=C/C=C/C=C/C=C/[C@H](O[C@@H]2O[C@H](C)[C@@H](O)[C@H](N)[C@@H]2O)C[C@@H]2O[C@](O)(C[C@@H](O)C[C@@H](O)[C@H](O)CC[C@@H](O)C[C@@H](O)CC(=O)O[C@H]1C)C[C@H](O)[C@H]2C(=O)O [AMPHOTERICIN B] | 0.06 |  |  |  |  |  |  |  |  |  |  |  | 
29 | O=[N+]([O-])c1c(CS(=O)(=O)c2cccnc2)nc2c(Sc3ccc(Cl)cc3)cc(Cl)cn12 | 0.8 | 1.2 |  |  |  |  | > 10 | 0.5 | > 39 | > 31.2 | > 26 | > 62.4 | 
